Where a SMILES comes first, the peptide text is derived from it.
How the values were obtained:
Substance-K receptor = biological target: T1, Substance-K receptor (Rattus norvegicus, UniProt P16610); assay: Inhibition of eledoisin binding to NK-2 receptor in rat vas deferens
T1 sequence (P16610 whole entry): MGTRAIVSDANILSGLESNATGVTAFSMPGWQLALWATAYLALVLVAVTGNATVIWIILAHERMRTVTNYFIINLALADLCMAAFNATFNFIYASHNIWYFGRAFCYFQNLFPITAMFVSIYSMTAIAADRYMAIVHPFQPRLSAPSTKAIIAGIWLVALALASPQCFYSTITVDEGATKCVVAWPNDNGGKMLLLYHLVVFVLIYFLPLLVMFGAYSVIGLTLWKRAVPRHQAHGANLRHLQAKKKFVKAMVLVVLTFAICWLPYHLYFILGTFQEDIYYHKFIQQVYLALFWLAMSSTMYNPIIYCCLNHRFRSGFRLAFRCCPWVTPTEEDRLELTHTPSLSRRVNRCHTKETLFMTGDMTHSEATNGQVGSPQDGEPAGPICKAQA
Procedure, shortened: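 Vas deferens from Sprague-Dawley rats (200–300 g), electrically stimulated contractions with supramaximal rectangular bipolar pulses. Eledoisin log dose-response curves; antagonism taken from rightward shift. pA2 by Schild regression over three or more antagonist concentrations, or apparent pA2 from one antagonist concentration via the standard Schild equation assuming unit slope.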

Neuromedin-K receptor = biological target: T2, Neuromedin-K receptor (Rattus norvegicus, UniProt P16177); assay: Tested for antagonist activity toward NK-3 receptor in rat portal vein against the agonist eledoisin (mean +/-, n=4)
T2 sequence (P16177 whole entry): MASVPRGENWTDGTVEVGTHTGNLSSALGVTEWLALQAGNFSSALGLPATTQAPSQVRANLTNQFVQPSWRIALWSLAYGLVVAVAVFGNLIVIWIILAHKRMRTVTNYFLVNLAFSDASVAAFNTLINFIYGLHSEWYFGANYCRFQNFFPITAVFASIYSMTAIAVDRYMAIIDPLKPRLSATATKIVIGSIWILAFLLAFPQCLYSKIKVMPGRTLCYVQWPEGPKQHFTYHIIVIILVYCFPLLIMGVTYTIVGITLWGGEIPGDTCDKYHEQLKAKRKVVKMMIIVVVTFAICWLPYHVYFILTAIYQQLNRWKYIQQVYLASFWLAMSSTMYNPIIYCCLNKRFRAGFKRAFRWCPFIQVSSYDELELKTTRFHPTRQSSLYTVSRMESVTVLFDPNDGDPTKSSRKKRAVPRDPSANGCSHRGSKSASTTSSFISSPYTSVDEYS
Procedure, shortened: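 Rat portal vein longitudinal strips; frequency and amplitude of myogenic contractions recorded. Antagonist activity derived from rightward shift of eledoisin log dose-response curves. pA2 by Schild regression, least squares, three or more antagonist concentrations, or apparent pA2 at a single antagonist concentration assuming unit slope (mean of three or four observations).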

Substance-P receptor = Substance-P receptor (Cavia porcellus, UniProt P30547); assay: Tested for antagonist activity toward NK-1 receptor in guinea pig ileum against the agonist eledoisin (mean +/-, n=4)
Procedure, shortened: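 Guinea pig (male Dunkin-Hartley, 300–400 g) small-intestine longitudinal muscle, isometric contraction in Krebs-Henseleit at 37 °C with atropine, mepyramine, methysergide (each 5 μM) and indomethacin (1 μM). Antagonism measured as rightward shift of log dose-response curves to eledoisin. pA2 from Schild regression (least squares, three or more antagonist concentrations, three or more observations each), or apparent pA2 at a single concentration assuming unit slope (mean of 3–4 observations).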

Chain of Substance-P receptor (P30547 whole entry): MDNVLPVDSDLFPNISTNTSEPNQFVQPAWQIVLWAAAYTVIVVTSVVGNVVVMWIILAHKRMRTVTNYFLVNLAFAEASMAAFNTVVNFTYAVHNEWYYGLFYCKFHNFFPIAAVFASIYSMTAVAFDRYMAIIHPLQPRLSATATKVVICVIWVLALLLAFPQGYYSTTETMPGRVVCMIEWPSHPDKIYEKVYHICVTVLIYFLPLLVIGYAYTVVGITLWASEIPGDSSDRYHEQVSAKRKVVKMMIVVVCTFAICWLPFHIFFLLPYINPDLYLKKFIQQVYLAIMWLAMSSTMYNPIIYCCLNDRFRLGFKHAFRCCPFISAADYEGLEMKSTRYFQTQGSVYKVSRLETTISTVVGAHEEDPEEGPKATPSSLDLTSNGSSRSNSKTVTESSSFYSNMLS

CSCC[C@@H]1NC(=O)[C@H](CC(C)C)NC(=O)[C@H](Cc2ccccc2)NC(=O)[C@H](Cc2c[nH]c3ccccc23)NC(=O)[C@H](CCC(N)=O)NC1=O (cyclo(FLMQW))
Kd (Substance-K receptor): 0.631 µM

CSCC[C@H]1NC(=O)[C@H](CC(C)C)NC(=O)[C@H]2CCCN2C(=O)[C@H](Cc2ccccc2)NC(=O)[C@@H](Cc2c[nH]c3ccccc23)NC(=O)[C@H](CCC(N)=O)NC1=O
Kd (Substance-K receptor): 20 µM

CSCC[C@H]1NC(=O)[C@H](CC(C)C)NC(=O)[C@@H]2CCCN2C(=O)[C@H](Cc2ccccc2)NC(=O)[C@@H](Cc2c[nH]c3ccccc23)NC(=O)[C@H](CCC(N)=O)NC1=O
Kd (Substance-K receptor): 15.8 µM

CSCC[C@@H]1NC(=O)[C@H](CC(C)C)NC(=O)CNC(=O)[C@H](Cc2ccccc2)NC(=O)[C@H](Cc2c[nH]c3ccccc23)NC(=O)[C@H](CCC(N)=O)NC1=O (cyclo(FGLMQW))
Kd (Substance-K receptor): 0.00794 µM
Kd (Neuromedin-K receptor): 7.94 µM
Kd (Substance-P receptor): 2 µM

CSCC[C@H]1NC(=O)[C@H](CC(C)C)N2C=CC(NC(=O)[C@H](Cc3ccccc3)NC(=O)[C@@H](Cc3ccccc3)NC(=O)C(CCC(N)=O)NC1=O)C2=O (some centres not stated)
Kd (Substance-K receptor): 15.8 µM

— BindingDB's records for doi:10.1021/jm00053a001 (Merck Sharp and Dohme Research Laboratories, 1993)
